Source: ChEMBL document CHEMBL1124912, “Inhibition of human leukocyte elastase. 3. Synthesis and activity of 3'-substituted cephalosporins” (J Med Chem, 1990)

Experiments:
Neutrophil elastase = biological target: T1, Neutrophil elastase (Homo sapiens, UniProt P08246); test: In vitro inhibitory activity against human leukocyte elastase (HLE)
T1 sequence (P08246 whole entry): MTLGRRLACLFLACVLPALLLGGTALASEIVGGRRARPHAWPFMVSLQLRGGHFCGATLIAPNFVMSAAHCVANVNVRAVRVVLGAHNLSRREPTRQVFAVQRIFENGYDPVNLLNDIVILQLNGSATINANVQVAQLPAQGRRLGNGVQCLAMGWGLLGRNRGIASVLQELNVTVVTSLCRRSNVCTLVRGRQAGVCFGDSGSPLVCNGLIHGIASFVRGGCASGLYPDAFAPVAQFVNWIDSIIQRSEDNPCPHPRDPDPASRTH
Method in brief: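 HLE at 1 μg/mL mixed with inhibitor, with enzyme activity read 2 min after mixing. IC50 (μM) is the inhibitor concentration that cuts HLE activity by 50%.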

[1] = biological target: T2, Neutrophil elastase (Homo sapiens) (UniProt P08246)
T2 sequence (whole entry): T1 sequence (P08246 whole entry)

[2] = biological target: T2, Neutrophil elastase (Homo sapiens); test: Second-order rate constant for time-dependent inactivation of Human Leukocyte Elastase for 15 min
Method in brief: (§1)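 Inactivation of HLE by inhibitor was followed over 15 min. The second-order rate constant was expressed as k_obs/[I] (M^-1 s^-1). Where inhibition was not time-dependent, Ki was instead calculated from the initial velocity.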

[3] = biological target: T2, Neutrophil elastase (Homo sapiens); test: Second-order rate constant for time-dependent inactivation of HLE for 15 min; method in brief: as §1

Structure (SMILES) | IC50 (Neutrophil elastase) [nM] | k obs / 1 [1] [M⁻¹ s⁻¹] | k obs / 1 [2] [M⁻¹ s⁻¹] | k obs / 1 [3] [M⁻¹ s⁻¹]
CO[C@H]1C(=O)N2C(C(=O)OC(C)(C)C)=C(COC(C)=O)CS(=O)(=O)C12 (stereo partly specified) | 1330 | 12700 |  | 
CO[C@H]1C(=O)N2C(C(=O)OC(C)(C)C)=C(CSc3nnnn3C)CS(=O)(=O)C12 (stereo partly specified) | 1620 |  | 15000 | 
CO[C@H]1C(=O)N2C(C(=O)OC(C)(C)C)=C(CSc3nc[nH]n3)CS(=O)(=O)C12 (stereo partly specified) |  |  | 3500 | 
C=CCC1=C(C(=O)OC(C)(C)C)N2C(=O)[C@H](OC)C2S(=O)(=O)C1 (stereo partly specified) |  |  | 6100 | 
CO[C@H]1C(=O)N2C(C(=O)OC(C)(C)C)=C(CSc3nnnn3CC(=O)O)CS(=O)(=O)C12 (stereo partly specified) |  |  | 3700 | 
CCOC(=S)SCC1=C(C(=O)OC(C)(C)C)N2C(=O)[C@H](OC)C2S(=O)(=O)C1 (stereo partly specified) | 1820 |  | 4300 | 
CO[C@H]1C(=O)N2C(C(=O)OC(C)(C)C)=C(COC(=O)C(C)(C)C)CS(=O)(=O)C12 (stereo partly specified) |  |  | 15800 | 
CO[C@H]1C(=O)N2C(C(=O)OC(C)(C)C)=C(COC(=O)CCC(=O)O)CS(=O)(=O)[C@H]12 |  |  |  | 13800
CO[C@H]1C(=O)N2C(C(=O)OC(C)(C)C)=C(COC(=O)NCc3ccccc3)CS(=O)(=O)C12 (stereo partly specified) |  |  | 15100 | 
CO[C@H]1C(=O)N2C(C(=O)OC(C)(C)C)=C(COC(=O)N[C@@H](Cc3ccccc3)C(=O)O)CS(=O)(=O)C12 (stereo partly specified) | 130 |  |  | 63900
CO[C@H]1C(=O)N2C(C(=O)OC(C)(C)C)=C(COC(=O)c3ccccc3)CS(=O)(=O)C12 (stereo partly specified) |  |  | 32500 | 
CO[C@H]1C(=O)N2C(C(=O)OC(C)(C)C)=C(CCl)CS(=O)(=O)C12 (stereo partly specified) |  |  | 14900 | 
CO[C@H]1C(=O)N2C3=C(COC3=O)CS(=O)(=O)C12 (stereo partly specified) | 57800 |  | 46 | 
CO[C@H]1C(=O)N2C(C(=O)OC(C)(C)C)=C(C)CS(=O)(=O)C12 (stereo partly specified) |  |  |  | 1630
CO[C@H]1C(=O)N2C(C(=O)OC(C)(C)C)=C(CSc3nnc[nH]3)CS(=O)(=O)C12 (stereo partly specified) | 2400 |  |  | 
CO[C@H]1C(=O)N2C(C(=O)OC(C)(C)C)=C(CS(=O)(=O)c3ccccc3)CS(=O)(=O)C12 (stereo partly specified) | 440 |  |  | 
CO[C@H]1C(=O)N2C(C(=O)OC(C)(C)C)=C(COC(N)=O)CS(=O)(=O)C12 (stereo partly specified) |  |  |  | 10800
COCC1=C(C(=O)OC(C)(C)C)N2C(=O)[C@H](OC)C2S(=O)(=O)C1 (stereo partly specified) | 1000 |  |  | 
CO[C@H]1C(=O)N2C(C(=O)OC(C)(C)C)=C(CSc3nccn3C)CS(=O)(=O)C12 (stereo partly specified) | 2330 |  | 1880 | 
CO[C@H]1C(=O)N2C(C(=O)OC(C)(C)C)=C(CSc3nc(=O)c(=O)[nH]n3C)CS(=O)(=O)C12 (stereo partly specified) | 630 |  | 8600 | 
CO[C@H]1C(=O)N2C(C(=O)OC(C)(C)C)=C(CSc3nnc(C)s3)CS(=O)(=O)C12 (stereo partly specified) | 2230 |  |  | 7900
CO[C@H]1C(=O)N2C(C(=O)OC(C)(C)C)=C(C[S+]([O-])c3ccccc3)CS(=O)(=O)C12 (stereo partly specified) | 910 |  |  | 16800
